# Measured values as given in article PMC2638642 (Toxicological Sciences, 2008).
# Key:
# Toxicokinetic = format: in vivo, BALB/c mice
# Outline: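 Female BALB/c mice (12/group) got vancomycin iv or ip at 50, 200 or 400 mg/kg. Retro-orbital EDTA plasma came from three mice per time point, 0.083–24 h after doses 1 and 7. Plasma went through SPE with a tinidazole internal standard, eluted in acetonitrile:KH2PO4 pH 4, then gradient LC; calibration by 1/y-weighted regression of peak-area ratio. Noncompartmental analysis; F = (AUCip/AUCiv)×(Doseiv/Doseip).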
# BALB/c mice [1] = test: Serum clinical chemistry, 7-day toxicity study; format: in vivo; details: for BUN change: 3 mice per group
# Outline: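 Groups of six female BALB/c mice were dosed iv or ip with the test compound at 50, 200 or 400 mg/kg once daily for 7 days; controls got 0.9% saline by the same route. Retro-orbital blood was taken from three randomly selected mice per group on day 3 (before the third dose) and day 8 (before sacrifice). Serum BUN, ALP and GGT were measured by an outside veterinary laboratory.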
# BALB/c mice [2] = test: Histopathology, 7-day toxicity study; format: in vivo
# [3] = after iv administration in human; ref Palmer-Toy, 2000; Rybak, 2006; cited from earlier work
# [4] = high-dose treatment, day 8, serum
smiles,measurement,setting,value
CN[C@H](CC(C)C)C(=O)N[C@H]1C(=O)N[C@@H](CC(N)=O)C(=O)N[C@H]2C(=O)N[C@H]3C(=O)N[C@H](C(=O)N[C@H](C(=O)O)c4cc(O)cc(O)c4-c4cc3ccc4O)[C@H](O)c3ccc(c(Cl)c3)Oc3cc2cc(c3O[C@@H]2O[C@H](CO)[C@@H](O)[C@H](O)[C@H]2O[C@H]2C[C@](C)(N)[C@H](O)[C@H](C)O2)Oc2ccc(cc2Cl)[C@H]1O [vancomycin],AUC^0→∞ after iv relative to ip administration (iv higher),"Toxicokinetic; BALB/c mice, 200 mg/kg",1.7 fold
same,difference in Cmax value between iv and ip administration (iv higher),"Toxicokinetic; BALB/c mice, 200 mg/kg, after seven doses",3.4 fold
same,clinical condition of animals in TK study,"Toxicokinetic; iv high-dose group (400 mg/kg), some animals",moribund or dead
same,CRE (serum creatinine) levels,"BALB/c mice [1]; 50, 200, 400 mg/kg/day iv or ip x7",not significantly affected
same,BUN change,"BALB/c mice [1]; high-dose (400 mg/kg/day x7) ip, day 8, serum",trend toward increased BUN values
same,BUN change,"BALB/c mice [1]; high-dose (400 mg/kg/day x7) iv, day 8, serum",statistically significant increase
same,alkaline phosphatase (ALP),BALB/c mice [1]; [4],affected
same,gamma-glutamyl transferase (GGT),BALB/c mice [1]; [4],affected
same,primary histopathological finding in kidneys,"BALB/c mice [2]; 400 mg/kg/day either iv or ip x7, day 8, H&E",proximal tubular necrosis
same,inflammatory cell infiltration into the affected renal tissue,"BALB/c mice [2]; 400 mg/kg/day iv or ip x7, day 8, H&E",minimal
same,signs of toxicity in clinical chemistry and histopathology assessments,BALB/c mice [2]; iv-200 (200 mg/kg/day iv x7),did not exhibit signs of toxicity
same,Cmax in human (also therapeutic range),[3],20000 to 50000 ng/mL
